Where “and” joins values, the source holds several entries; their conditions need not be identical. Identical values can stand only once. Like-named read-outs stand apart in the source and are kept apart here.
Legend:
[1] = system: Oxidative Phosphorylation; conditions: cited from earlier work
[2] = system: Oxidative Phosphorylation; assay: Polarography; assay type: biochemical; conditions: mouse skeletal muscle mitochondria, five preparations, creatine kinase clamp, 5 mM ATP, 37°C
Procedure, shortened: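 Mouse skeletal muscle mitochondria from five preparations, resuspended in mannitol-sucrose buffer, oxidised 10 mM glutamate + 10 mM succinate at 37°C. O2 consumption was recorded continuously. Steady-state ADP was clamped over a range by varying the phosphocreatine/creatine ratio, with 5 mM ATP and saturating creatine kinase. K0.5 was expressed as total ADP and as ADP3−.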

[3] = system: Oxidative Phosphorylation; assay type: biochemical; conditions: human skeletal muscle mitochondria, glutamate + succinate, 20 μM AP5A, mean
Procedure, shortened: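 Isolated human skeletal muscle mitochondria, diluted in mannitol–sucrose buffer. Firefly luciferase ATP-accumulation assay at 25°C in KCl/MOPS medium at pH 7.0 with 5 mM MgCl2, 10 mM phosphate, glucose, EGTA, DTT and 0.2 g% BSA, plus 20 μM AP5A. ADP at eight levels from 0 to 125 μM (ΣADP). Started with 10 mM glutamate + 10 mM succinate. RLU read per minute over 7–10 min; at least duplicate.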

Creatine Kinase = assay type: biochemical, mouse; conditions: 10 mM phosphocreatine, 20 μM AP5A, mean
Procedure, shortened: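 Creatine kinase pathway in isolated mouse tissue mitochondria. Started by adding 10 mM phosphocreatine, with 20 μM AP5A to block AK. Run at 25°C in pH 7.0 medium with 100 mM KCl, 50 mM MOPS, 5 mM MgCl2, 10 mM phosphate, D-luciferin and luciferase. ADP at eight concentrations from 0 to 125 μM. Luminescence read each minute over 7–10 min against ATP standard curves; at least duplicate.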

[4] = molecular target: adenine nucleotide translocase (ANT); conditions: read-out: ANT-ADP dissociation constant, KdADP^3−; free ion ADP^3−; cited from earlier work
[5] = system: Oxidative Phosphorylation; assay type: biochemical, mouse
Procedure, shortened: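 Mouse liver, kidney, heart and skeletal muscle mitochondria were isolated and diluted in mannitol–sucrose buffer. Run at 25°C in KCl/MOPS medium at pH 7.0 with 5 mM MgCl2, 10 mM phosphate, 20 μM AP5A, luciferin and luciferase. Eight ADP levels from 0 to 125 μM; start with 10 mM glutamate + 10 mM succinate. Luminescence read each minute for 7–10 min against ATP standards; at least duplicate. ADP3− computed from ΣADP.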

Adenylate Kinase = Adenylate Kinase (Mus musculus, UniProt Q9WTP6); assay type: biochemical
[6] = molecular target: adenine nucleotide translocase (ANT); assay: Carboxyatractyloside titration of OxPhos with Easson-Stedman analysis; assay type: biochemical; conditions: read-out: CAT-ANT Kd; human skeletal muscle mitochondria; Easson-Stedman equation; low [ADP] 6.25 and/or 12.5 μM; n=27
Procedure, shortened: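 Human skeletal muscle mitochondria, oxidising glutamate + succinate, were mixed with reaction mix containing 20 μM AP5A, one ADP level (6.25, 12.5 or 25 μM) and one of eight CAT levels (0–5.0 nM). After 5 min for binding, substrate was added to start the reaction. ATP output was followed by luciferase light at 25°C, at least in duplicate. The Easson-Steadman equation gave Kd and ANT concentration.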

[7] = mouse skeletal muscle mitochondria
[8] = mouse heart mitochondria, glutamate + succinate, 20 μM AP5A, mean
[9] = mouse kidney mitochondria, glutamate + succinate, 20 μM AP5A, mean
[10] = mouse liver mitochondria, glutamate + succinate, 20 μM AP5A, mean
[11] = mouse skeletal muscle mitochondria, glutamate + succinate, 20 μM AP5A, mean
[12] = mouse heart mitochondria, no AP5A, mean
[13] = mouse kidney mitochondria, no AP5A, mean
[14] = mouse skeletal muscle mitochondria, no AP5A, mean

SMILES: Nc1ncnc2c1ncn2[C@@H]1O[C@H](COP(=O)(O)OP(=O)(O)O)[C@@H](O)[C@H]1O [ADP]
- Hill exponent, nH, in vivo ([1]; in vivo OxPhos vs [ADP], sigmoidal relationship): ~2.0
- OxPhos K0.5ADP in vivo ([1]; intact contracting mammalian skeletal muscle, 31P-MRS): 20 to 40 µM
- K0.5ADP^3−, Polarography ([2]; free ion ADP^3−): 4.4 ± 0.4 µM and 4.4 µM
- K0.5ADP (ΣADP), Polarography ([2]; glutamate + succinate): 13.1 ± 1.3 µM and 13.1 µM
- Vmax [3]: 251.9 nmol/min/mg
- nH [3]: 1.16
- K0.5ADP ([3]; ΣADP): 11.1 ± 0.8 µM and 11.1 µM
- K0.5ADP, Creatine Kinase, Heart (Creatine Kinase; mouse heart mitochondria, 25°C, pH 7.0): 24.4 µM
- Vmax, Creatine Kinase, Heart (Creatine Kinase; mouse heart mitochondria): 273.9 nmol ATP min^−1 mg^−1
- nH (Hill exponent), Creatine Kinase, Heart (Creatine Kinase; mouse heart mitochondria): 1.00
- K0.5ADP, Creatine Kinase, Kidney (Creatine Kinase; mouse kidney mitochondria, 25°C, pH 7.0): 37.8 µM
- Vmax, Creatine Kinase, Kidney (Creatine Kinase; mouse kidney mitochondria): 28.7 nmol ATP min^−1 mg^−1
- nH (Hill exponent), Creatine Kinase, Kidney (Creatine Kinase; mouse kidney mitochondria): 1.00
- K0.5ADP, Creatine Kinase, Muscle (Creatine Kinase; mouse skeletal muscle mitochondria, 25°C, pH 7.0): 36.3 µM
- Vmax, Creatine Kinase, Muscle (Creatine Kinase; [7]): 944.2 nmol ATP min^−1 mg^−1
- nH (Hill exponent), Creatine Kinase, Muscle (Creatine Kinase; [7]): 1.07
- Kd [4]: ~4 µM
- K0.5ADP^3− for OxPhos, heart ([5]; mouse heart mitochondria, free ion ADP^3− calculated from ΣADP): 1.9 μM and ~ 1.9 μM
- Vmax, Oxidative Phosphorylation, Heart [5, 8]: 242.4 nmol ATP min^−1 mg^−1
- nH (Hill exponent), Oxidative Phosphorylation, Heart [5, 8]: 1.35
- K0.5ADP^3− for OxPhos, kidney ([5]; mouse kidney mitochondria, free ion ADP^3− calculated from ΣADP): 1.9 μM and ~ 1.9 μM
- Vmax, Oxidative Phosphorylation, Kidney [5, 9]: 109.9 nmol ATP min^−1 mg^−1
- nH (Hill exponent), Oxidative Phosphorylation, Kidney [5, 9]: 1.45
- K0.5ADP, Oxidative Phosphorylation, Liver ([5]; mouse liver mitochondria, glutamate + succinate 10 mM + 10 mM, 20 μM AP5A, 25°C, pH 7.0, ΣADP, mean): 22.3 µM
- Vmax, Oxidative Phosphorylation, Liver [5, 10]: 59.9 nmol ATP min^−1 mg^−1
- nH (Hill exponent), Oxidative Phosphorylation, Liver [5, 10]: 1.33
- K0.5ADP^3−, Luciferase ([5]; mouse skeletal muscle mitochondria, same five preparations, 25°C, free ion ADP^3−): 1.9 ± 0.1 μM and 1.9 ^* μM
- K0.5ADP (ΣADP), Luciferase ([5]; mouse skeletal muscle mitochondria, same five preparations, 25°C, glutamate + succinate): 11.9 ± 0.6 µM and 11.9 µM
- K0.5ADP^3− for OxPhos, skeletal muscle ([5]; mouse skeletal muscle mitochondria, free ion ADP^3− calculated from ΣADP): 1.9 μM and ~ 1.9 μM
- K0.5ADP, Oxidative Phosphorylation, Muscle ([5]; mouse skeletal muscle mitochondria, glutamate + succinate, 20 μM AP5A, 25°C, pH 7.0, ΣADP, mean): 11.9 µM
- Vmax, Oxidative Phosphorylation, Muscle [5, 11]: 553.5 nmol ATP min^−1 mg^−1
- nH (Hill exponent), Oxidative Phosphorylation, Muscle [5, 11]: 1.19
- K0.5ADP, Adenylate Kinase, Heart (Adenylate Kinase; mouse heart mitochondria, no AP5A, 25°C, pH 7.0, mean): 54.9 µM
- Vmax, Adenylate Kinase, Heart (Adenylate Kinase; [12]): 30.2 nmol ATP min^−1 mg^−1
- nH (Hill exponent), Adenylate Kinase, Heart (Adenylate Kinase; [12]): 1.85
- K0.5ADP, Adenylate Kinase, Kidney (Adenylate Kinase; mouse kidney mitochondria, no AP5A, 25°C, pH 7.0, mean): 64.3 µM
- Vmax, Adenylate Kinase, Kidney (Adenylate Kinase; [13]): 102.3 nmol ATP min^−1 mg^−1
- nH (Hill exponent), Adenylate Kinase, Kidney (Adenylate Kinase; [13]): 1.74
- K0.5ADP, Adenylate Kinase, Liver (Adenylate Kinase; mouse liver mitochondria, no AP5A, 25°C, pH 7.0, mean): 84.0 µM
- nH (Hill exponent), Adenylate Kinase, Liver (Adenylate Kinase; mouse liver mitochondria, no AP5A, mean): 1.53
- K0.5ADP, Adenylate Kinase, Muscle (Adenylate Kinase; mouse skeletal muscle mitochondria, no AP5A, 25°C, pH 7.0, mean): 78.0 µM
- Vmax, Adenylate Kinase, Muscle (Adenylate Kinase; [14]): 25.7 nmol ATP min^−1 mg^−1
- nH (Hill exponent), Adenylate Kinase, Muscle (Adenylate Kinase; [14]): 1.68

SMILES: Nc1ncnc2c1ncn2[C@@H]1O[C@H](COP(=O)(O)OP(=O)(O)OP(=O)(O)OP(=O)(O)OP(=O)(O)OC[C@H]2O[C@@H](n3cnc4c(N)ncnc43)[C@H](O)[C@@H]2O)[C@@H](O)[C@H]1O [AP5A, diadenosine pentaphosphate, reference compound]
- AK activity in the presence of AP5A (Adenylate Kinase; AP5A present at 20 μM, Figure S-8a, S-8b): not detectable

SMILES: C=C1[C@@H]2CC[C@H]3[C@]4(C)C[C@H](O[C@@H]5O[C@H](CO)[C@@H](OS(=O)(=O)O)[C@H](OS(=O)(=O)O)[C@H]5OC(=O)CC(C)C)CC(C(=O)O)(C(=O)O)[C@H]4CC[C@]3(C2)[C@H]1O [CAT, Carboxyatractyloside]
- Kd [6]: 48 ± 2 pM

From PMC8725320 (Biochimica et biophysica acta. Bioenergetics, 2021)
